ChEMBL document CHEMBL1145688, “New sesquiterpene hydroquinones from a Taiwanese marine sponge Polyfibrospongia australis” (J Nat Prod, 1997)
In brackets after ≈: the same amount, converted by molar mass.

Columns and labels:
Type in all cases: functional, cell-based
A549 = experiment: Cytotoxicity against human A549 cells after 6 days by MTT assay; details: A549, 144 h
How it was run: (§1)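 Modified MTT colorimetric assay. Cells seeded at 1000 cells/well and exposed to twofold serial dilutions of compound. Incubation ran 6 days for A-549 and 3 days for KB-16 and P-388. MTT (1 mg/mL) was then added for 5 h at 37 °C, formazan dissolved in DMSO, and absorbance read at 540 nm. IC50 is the concentration giving a 50% absorbance reduction versus untreated cells.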

[1] = Cytotoxicity against human KB16 cells after 3 days by MTT assay; details: KB16, 72 h; how it was run: as §1
P388 = experiment: Cytotoxicity against mouse P388 cells after 3 days by MTT assay; details: P388, 72 h; how it was run: as §1

Row | Compound | IC50 (A549) [µg/mL] | IC50 [1] [µg/mL] | IC50 (P388) [µg/mL]
1 | C=C1CCC[C@H]2[C@](C)(CC3=C(O)C(=O)C=C(OC)C3=O)[C@@H](C)CC[C@]12C [ILIMAQUINONE] | 0.4 (≈ 1.12 µM) | 0.7 (≈ 1.95 µM) | 0.2 (≈ 0.558 µM)
2 | C=C1CCC[C@H]2[C@](C)(Cc3cc(C(=O)OC)cc(O)c3O)[C@@H](C)CC[C@]12C [DICTYOCERATIN A] | 0.7 (≈ 1.88 µM) | 1.4 (≈ 3.76 µM) | 1.4 (≈ 3.76 µM)
3 | C=C1CCC[C@H]2[C@](CO)(Cc3cc(C(=O)OC)cc(OC)c3O)[C@@H](C)CC[C@]12C [POLYFIBROSPONGOL B] | 1 (≈ 2.48 µM) | 2 (≈ 4.97 µM) | 1 (≈ 2.48 µM)
4 | C=C1CCC[C@H]2[C@](C)(Cc3cc(C(=O)OC)cc(OC(C)=O)c3OC(C)=O)[C@@H](C)CC[C@]12C | 1.5 (≈ 3.29 µM) | 1.8 (≈ 3.94 µM) | 1.9 (≈ 4.16 µM)
5 | C=C1CCC[C@H]2[C@](C)(Cc3cc(C(=O)OC)cc(OC)c3OC(C)=O)[C@@H](C)CC[C@]12C [POLYFIBROSPONGOL A MONOACETATE] | 3.1 | 2.1 | 3.4
6 | C=C1CCC[C@H]2[C@](C)(Cc3cc(C(=O)OC)cc(OC)c3O)[C@@H](C)CC[C@]12C [POLYFIBROSPONGOL A] | 0.6 (≈ 1.55 µM) | 1.4 (≈ 3.62 µM) | 0.7 (≈ 1.81 µM)
7 | C=C1CCC[C@H]2[C@](COC(C)=O)(Cc3cc(C(=O)OC)cc(OC)c3OC(C)=O)[C@@H](C)CC[C@]12C [POLYFIBROSPONGOL B DIACETATE] | > 50 | > 50 | > 50
